Screening results (PubChem)
DNMT1 block: blocks human DNA methyltransferase DNMT1; DNMT1 molecular beacon, Hinp1I cleavage, fluorescence; inhibition (reported as % activation of signal), % at 10 µM; actives 0.83% (n = 360,000); in the data active = inhibition above about 50%
CSN inh: inhibitors of human CSN-mediated cullin deneddylation; actives 0.38% (n = 360,000); inhibition, % at 12.5 µM; Purified CSN, SCF-Nedd8-OG deneddylation, fluorescence polarization; Q92905; AID 651999;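 active = pattern-corrected inhibition above about 35%, with an unprinted fluorescence ratio check between 0.5 and 1.5, limit read from the data, passing the limit was not always enough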
Target sequence (Q92905 whole entry, looked up, one chain of several): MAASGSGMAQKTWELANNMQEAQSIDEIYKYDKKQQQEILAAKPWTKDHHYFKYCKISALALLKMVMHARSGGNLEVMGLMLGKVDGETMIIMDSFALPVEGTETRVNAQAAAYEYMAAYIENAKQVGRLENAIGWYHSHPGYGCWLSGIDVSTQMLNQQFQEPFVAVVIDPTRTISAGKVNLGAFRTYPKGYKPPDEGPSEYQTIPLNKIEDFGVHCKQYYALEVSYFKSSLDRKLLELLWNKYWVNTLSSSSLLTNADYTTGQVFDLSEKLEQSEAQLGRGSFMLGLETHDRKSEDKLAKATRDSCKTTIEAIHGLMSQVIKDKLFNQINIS
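Detection – fluorescence polarization · System – HEK293T-derived human Csn5 enzyme · Controls – substrate-only high control, full reaction low control · Timing – 90 min, room temperature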
STEP block: inhibitors of human striatal-enriched phosphatase STEP; inhibition, % at 20 µM; recombinant STEP, OMFP fluorogenic substrate, fluorescence; AID 588621; P54829; actives 0.25% (n = 360,000);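 active = inhibition at 20 µM, scaled per plate between control wells, above about 37%, limit read from the data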
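material = STEP tyrosine phosphatase | reagent = fluorogenic phosphatase substrate OMFP at 25 µM final | doses = single compound dose of 20 µM, 1% DMSO final | schedule = 20 min reaction, room temperature, in the dark | measured by = fluorescence, 480/540 nm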
LMPTP inh: LMPTP (human) inhibition; P24666; recombinant LMPTP-A, OMFP fluorogenic substrate, fluorescence intensity; inhibition, % at 20 µM; actives 0.22% (n = 360,000); AID 651560;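 active = compounds that cut the enzyme signal by at least half of the control window in the single-dose screen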
Target sequence (P24666 whole entry, looked up): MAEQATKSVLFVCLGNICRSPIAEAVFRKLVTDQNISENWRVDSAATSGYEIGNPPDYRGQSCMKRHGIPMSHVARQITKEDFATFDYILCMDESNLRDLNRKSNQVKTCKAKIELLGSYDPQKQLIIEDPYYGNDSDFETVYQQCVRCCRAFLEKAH
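Assay system: LMPTP-A phosphatase enzyme | Input: 0.625 nM enzyme | Also added: Fluorogenic phosphatase substrate OMFP at 400 µM final | Compound dosing: One test concentration per compound, 20 µM, with 3% DMSO overall | Schedule: 50 min enzyme reaction at room temperature, protected from light | Signal: Fluorescence intensity | Benchmarks: no-enzyme and uninhibited controls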
Scp-1 inhibitor: blocks human Scp-1 phosphatase activity; Q9GZU7; actives 0.88% (n = 340,000); AID 493091; Recombinant Scp1, phosphopeptide, malachite green phosphate absorbance; inhibition, % at 20 µM;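 active = inhibition above about 50% at 20 µM, limit read from the data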
Target sequence (Q9GZU7 76-261 limits assumed): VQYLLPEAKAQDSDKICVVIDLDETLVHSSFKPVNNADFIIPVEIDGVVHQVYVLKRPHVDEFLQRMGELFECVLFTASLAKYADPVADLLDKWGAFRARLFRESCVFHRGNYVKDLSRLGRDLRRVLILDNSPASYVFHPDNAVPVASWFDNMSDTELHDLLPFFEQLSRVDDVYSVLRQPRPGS
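Incubation: 45 min enzyme reaction at room temperature / System: truncated SCP-1 phosphatase (76-261aa) / Reagent: Phospho 17-mer peptide substrate / Buffer or medium: Acidic Tris acetate buffer with magnesium and detergent / Signal: absorbance at 630 nm / Doses: one concentration, 20 µM, with 1.0% DMSO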
SUMO1-SIM PPI: modulators of human SUMO1-mediated protein-protein interactions; P63165; SUMO1 binding to a labelled peptide, TR-FRET, 1 h; inhibition, % at 20 µM; actives 0.33% (n = 360,000); in the data active = inhibition above about 37%
DNMT1 confirm: DNMT1 inhibition confirmation, single concentration; shares compounds with DNMT1 block; DNMT1 molecular beacon HinP1I cleavage, fluorescence; inhibition, % at 10 µM; actives 8% (n = 2,300); AID 602385;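 active = average inhibition of at least 30% in the single-concentration confirmation test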
DNMT1 interf: shows spectral interference in the DNMT1 beacon assay. activation (fluorescence interference), % at 10 µM. shares compounds with DNMT1 block. actives 1% (n = 2,300). AID 602387. DNMT1 molecular beacon spectral interference counterscreen, fluorescence 485/520;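 active = activation of at least 30% at 10 µM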;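 also: DNMT1 catalytic domain with a HinP1I cleavage step and a FAM/dabcyl DNA beacon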
Hits are given with their value; i = inactive; nt = no result given. Most compounds without a hit are left out; they make up all but 1.9% or so of the library.

SMILES	DNMT1 block	CSN inh	STEP block	LMPTP inh	Scp-1 inhibitor	SUMO1-SIM PPI	DNMT1 confirm	DNMT1 interf
CC1(C(=O)NS(=O)(=O)Cc2cccc(Cl)c2)CCN1C(=O)c1ccc(C2CCCCC2)cc1 (stereo not drawn)	78.2	i	i	i	nt	i	i	i
CN(C)S(=O)(=O)c1cc(NC(=O)c2cc(=O)c3ccccc3o2)ccc1Cl	i	i	i	i	i	i	nt	nt
Cc1ccc(C)c(/C(O)=C2/C(=O)C(=O)N(CCN3CCOCC3)C2c2ccco2)c1 (stereo not drawn)	83	i	i	i	i	i	i	i
COCc1cc(=O)n2[nH]c(-c3ccsc3-n3c(C)ccc3C)cc2n1	68	i	i	i	i	45	i	i
O=C(C1COc2ccccc2O1)N1CCc2ccccc21 (stereo not drawn)	57.8	i	i	i	74.0	i	i	i
COCCCn1c(SCC(=O)N2CCCC(C)C2)nnc1-c1ccco1 (stereo not drawn)	i	i	i	i	i	i	nt	nt
Cc1noc(C)c1NC(=O)N(C)C[C@H]1Oc2ccc(NS(=O)(=O)c3c(C)noc3C)cc2C(=O)N([C@H](C)CO)C[C@@H]1C	i	i	i	i	i	i	nt	nt
CCCCCCCCCCCCCCCC[n+]1ccccc1	i	i	i	i	i	i	nt	nt
O=C(/C=C/c1cn(-c2ccccc2)nc1-c1cccnc1)N1CCCCC1	i	i	i	i	i	i	nt	nt
O=C(NCc1ccccc1C(F)(F)F)c1cccc2c1C(=O)c1ccc(N3CCOCC3)cc1S2(=O)=O	62.4	i	i	i	i	i	i	i
Cc1ccc(-n2nnnc2SCc2nc3sc(C)c(C)c3c(=O)[nH]2)cc1	i	i	i	i	i	i	nt	nt
O=C(O)/C(=C\c1cccc(F)c1)c1ccc(S(=O)(=O)N2CCCCC2)s1	i	i	i	i	i	i	nt	nt
COc1cccc(NC(=O)CN(C)C(=O)C2CC(=O)N(CCc3ccc(OC)c(OC)c3)C2)c1 (stereo not drawn)	i	i	i	i	i	i	nt	nt
c1ccc(CN2CCN(CCCNc3ccc4nnc(-c5ccccc5)n4n3)CC2)cc1	i	i	i	i	i	i	nt	nt
O=C1/C(=C\c2ccc(C(F)(F)F)cc2)CSc2sccc21	i	i	i	i	i	i	nt	nt
O=S(=O)(NC1CCCCC1Nc1ccc(Cl)cc1)c1ccccc1 (stereo not drawn)	73	i	i	i	i	i	i	i
Cc1nn(CC(=O)Nc2ccc3c(c2)nc2n3CCN(C3CCCCC3)C2)c(=O)c2ccccc12	80.3	i	i	i	i	i	i	i
CN(CCc1ccccc1)C(=O)CCc1nnc(Cc2ccc3c(c2)OCO3)o1	i	i	i	i	i	i	nt	nt
COC(=O)CNC(=O)CCc1nnc(C2(c3ccc(Cl)cc3)CCC2)o1	58	i	i	i	i	i	i	i
Cc1cc(C)n2c(Br)c(CSc3nc4ccccc4o3)nc2n1	59	i	i	i	i	i	i	i
O=C1C2C3C=CC(CC3)C2C(=O)N1c1nccs1 (stereo not drawn)	61	i	i	i	i	i	i	i
CCOc1ccc(Br)cc1C(=O)Nc1ccc(C(=O)NCC(C)C)cc1	63	i	i	i	i	i	i	i
CCOC(=O)C1CCN(C(=O)c2ccc3c(=O)n4nc(Nc5ccccc5)sc4nc3c2)CC1	i	i	i	i	nt	i	nt	nt
CC(=O)[C@@]1(O)CC[C@H]2[C@@H]3C[C@H](C)C4=CC(=O)C=C[C@]4(C)[C@@]3(F)[C@@H](O)C[C@@]21C	80	i	i	i	i	i	i	i
C=CCn1c(SCC(=O)NC2CCCC2)nc2ccccc21	70.1	i	i	i	nt	i	i	i
SMILES	DNMT1 block	CSN inh	STEP block	LMPTP inh	Scp-1 inhibitor	SUMO1-SIM PPI	DNMT1 confirm	DNMT1 interf
O=C(c1coc(=O)c(Br)c1)N1CCCc2ccccc21	58	i	i	i	i	i	i	i
CCOc1ccccc1NC(=O)CCNC(=O)N1CC(=O)Nc2ccccc21	i	i	i	i	nt	i	nt	nt
O=C(/C=C/c1ccccc1Cl)N1CCOCC1	i	i	i	i	i	i	nt	nt
Cc1cc(C)cc(OCC(=O)N(Cc2ccc(N(C)C)cc2)C2CCS(=O)(=O)C2)c1 (stereo not drawn)	i	i	i	i	i	i	nt	nt
CCOc1ccc(C(C)=O)cc1N1C(=O)C2C3C=CC(O3)C2C1=O (stereo not drawn)	i	i	i	i	i	i	nt	nt
CCOC(=O)c1ccc(N/N=C/c2cc(Br)cc([N+](=O)[O-])c2O)cc1	70	i	i	i	i	i	i	i
CC(OC(=O)CCN=C1NS(=O)(=O)c2ccccc21)C(=O)c1ccccc1 (stereo not drawn)	72.2	i	i	i	i	i	i	i
CC(C)Cn1c(N)c(C(=O)COC(=O)c2cc(-c3ccco3)nc3ccccc23)c(=O)n(C)c1=O	81.2	i	i	i	i	i	i	i
CC(=O)N1C[C@H]2CON(C)[C@H]2C[C@H]1c1ccccc1Br	i	i	i	i	i	i	nt	nt
COc1ccc(C)cc1S(=O)(=O)NCC(c1ccc2c(c1)OCO2)N1CCOCC1 (stereo not drawn)	i	i	i	i	i	i	nt	nt
CCOC(=O)/C=c1/s/c(=C/c2ccc3cc(OC)ccc3c2)c(=O)n1CC(=O)NCC1CCCO1 (stereo not drawn)	54	i	i	i	i	i	i	i
CCCCCCCCN1[C@@H](CC(=O)OC)c2cc(F)ccc2S1(=O)=O	82	i	i	52	i	i	i	i
C=C1C(=O)OC2C1CCC(C)=C1C(=O)C3OC3(C)C12 (stereo not drawn)	72	i	i	i	i	i	i	i
CCOc1ccc(S(=O)(=O)N(CC(=O)N/N=C/c2ccc(-c3ccc([N+](=O)[O-])cc3)o2)c2ccccc2)cc1	99.9	i	i	i	i	i	i	i
COc1ccccc1NC(=O)CSc1nc(=O)n2cc(C)ccc2n1	i	i	i	i	i	i	nt	nt
O=C(COC(=O)c1cc(=O)c2ccccc2o1)NCc1ccc(Cl)cc1	57	i	i	i	nt	i	i	i
CC(=O)NCCC(=O)Nc1cccc(S(=O)(=O)N(C)c2ccccc2)c1	56	i	i	i	i	i	i	i
COc1ccc(N2CCCC2)c(NC(=O)COc2ccccc2)c1	i	i	i	i	i	i	nt	nt
CC(=O)Nc1cccc(CNCc2cccc(NC(C)=O)c2)c1	i	i	i	i	i	i	nt	nt
O=C(N/N=C/c1ccc([N+](=O)[O-])cc1)c1cccnc1	i	i	i	i	i	i	nt	nt
CC1=CC=CC2=NC(=O)CC(C)(C(=O)N(CC(=O)NC3CCCC3)c3ccc(F)cc3)N12 (stereo not drawn)	i	i	i	i	i	i	nt	nt
Cc1nc(NC(=O)COC(=O)CCc2ccccc2)c(Cl)cc1Cl	i	i	i	i	i	i	nt	nt
